# Legend:
# HT-29 = test: Cytotoxicity against human HT-29 cells after 48 hrs by MTT assay; type: functional, cell-based; conditions: HT-29, 48 h
# Summary of the method: (§1)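 Cells grown in DMEM with 10% FBS at 37 °C under humidified 5% CO2. HeLa seeded at 3,000/well and HT29 at 12,500/well, then allowed 24 h before exposure to varying compound concentrations for 48 h. Viability read by MTT; IC50 values derived from duplicate experiments.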
# HeLa = test: Cytotoxicity against human HeLa cells after 48 hrs by MTT assay; type: functional, cell-based; summary of the method: as §1
SMILES,IC50 (HT-29) [µM],IC50 (HeLa) [µM]
CO[C@@H]1[C@@H](OC)[C@H](C)O[C@@H](O[C@@H]2C[C@H]3O[C@@](O)(C2)[C@@H](C)C(=O)O[C@@H](/C=C/C=C/Br)C[C@@H](C)/C=C\C[C@H](O)[C@@H]3C)[C@@H]1OC,38,33
CO[C@@H]1[C@@H](OC)[C@H](C)O[C@@H](O[C@@H]2C[C@@H]3CC[C@@H](C)[C@H](O)C[C@@](C)(CC/C=C/C=C/Br)OC(=O)C[C@](O)(C2)O3)[C@@H]1OC,13,9.3
CO[C@@H]1[C@@H](OC)[C@H](C)O[C@@H](O[C@@H]2C[C@@H]3CC[C@@H](C)[C@H](O)C[C@@](C)(CC/C=C/C=C\Br)OC(=O)C[C@](O)(C2)O3)[C@@H]1OC,> 100,53
CC[C@H](C)[C@@H]1NC(=O)CNC(=O)c2csc(n2)[C@H](C(C)C)OC(=O)C(C)(C)[C@H](CCCC(C)(Cl)Cl)OC(=O)c2csc1n2 [27-DEOXYLYNGBYABELLIN A],0.012,0.0073
CC[C@H](C)[C@@H]1NC(=O)CNC(=O)c2csc(n2)[C@H](C(C)(C)O)OC(=O)C(C)(C)[C@H](CCCC(C)(Cl)Cl)OC(=O)c2csc1n2 [LYNGBYABELLIN A],0.047,0.022
CC(C)[C@@H]1NC(=O)CNC(=O)[C@@H]2CSC(=N2)[C@H](C(C)(C)O)OC(=O)C(C)(C)[C@H](CCCC(C)(Cl)Cl)OC(=O)c2csc1n2 [LYNGBYABELLIN B],1.1,0.71
CCCC(=O)N[C@@H](C(C)C)[C@@H](CC(=O)O[C@@H]1COC(=O)c2csc(n2)[C@@H]([C@@](C)(O)CC)OC(=O)[C@@H](C)[C@H](CCCC(C)(Cl)Cl)OC(=O)c2csc1n2)OC(C)=O [LYNGBYABELLIN J],0.054,0.041
CO[C@@H]1[C@@H](OC)[C@H](C)O[C@@H](O[C@@H]2C[C@H]3O[C@@](O)(C2)[C@H](C)C(=O)O[C@@H](/C=C/C=C/Br)C[C@@H](C)/C=C\C[C@H](O)[C@@H]3C)[C@@H]1OC [LYNGBYALOSIDE],37,35

# Source: ChEMBL document CHEMBL1221344, “Cytotoxic halogenated macrolides and modified peptides from the apratoxin-producing marine cyanobacterium Lyngbya bouillonii from Guam” (J Nat Prod, 2010)
